Broadly, the inhibition is the percentage by which the read-out fell short of the control.

Results on 17 compounds are retold here after ChEMBL document CHEMBL1125061, “Antitumor agents. 111. New 4-hydroxylated and 4-halogenated anilino derivatives of 4'-demethylepipodophyllotoxin as potent inhibitors of human DNA topoisomerase II” (1990).

A short description of experiment [1]: In vitro cytotoxicity against KB cells after a 3-day incubation. The format is functional. The settings on record: Homo sapiens, 72 h, read-out: ID50 (the source's name). In outline:
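KB cell culture, 3-day incubation with drug; read-out was cell number. ID50 taken as the concentration giving a 50% reduction in cell number.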

The next experiment is filed under the species Homo sapiens. Put plainly: Cellular protein-DNA complex formation at 10 uM. The format is functional. Also noted: reference not given here.
Experiment [2] has as its target T1, DNA topoisomerase II (Homo sapiens) (UniProt P11388+Q02880). Put plainly: Evaluated for inhibitory activity against DNA topoisomerase II. It is filed as protein assay.
In experiment [3] the target is T1, DNA topoisomerase II (Homo sapiens). Put plainly: Inhibition of DNA topoisomerase II at 100 uM. It is filed as protein assay. In outline:
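Human DNA topoisomerase II inhibition, tested at 25, 50 and 100 μM. […] The ID₅₀ is set from the degree of inhibition across the three concentrations.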

As to `COc1cc([C@@H]2c3cc4c(cc3[C@@H](Nc3cccc(F)c3)[C@H]3COC(=O)[C@H]23)OCO4)cc(OC)c1O`, the IC50 in experiment [1] was 230 nM. Besides, in the experiment filed under Homo sapiens, the Complex formation stood at 158%. This compound also registered an ID50 in experiment [2] of 50 µM. For the same compound, the inhibition in experiment [3] is 75%.

For `COc1cc([C@@H]2c3cc4c(cc3[C@@H](Nc3ccccc3O)[C@H]3COC(=O)[C@H]23)OCO4)cc(OC)c1O`, the IC50 in experiment [1] came to 4540 nM. This compound also displayed a Complex formation in the experiment filed under Homo sapiens of 151%. This compound had an ID50 in experiment [2] of 25 µM. The same compound registered an inhibition in experiment [3] above 75%.

For `COc1cc([C@@H]2c3cc4c(cc3[C@@H](Nc3ccc(Br)cc3)[C@H]3COC(=O)[C@H]23)OCO4)cc(OC)c1O`, the IC50 in experiment [1] amounted to 220 nM. Moreover, in the experiment listed under Homo sapiens, the Complex formation is recorded as 179%. The compound also had an ID50 in experiment [2] of 100 µM. Moreover, in experiment [3], the inhibition was 50%.

As to `COc1cc([C@@H]2c3cc4c(cc3[C@@H](Nc3ccc(I)cc3)[C@H]3COC(=O)[C@H]23)OCO4)cc(OC)c1O`, the IC50 in experiment [1] is 340 nM. The same compound showed a Complex formation in the experiment filed under Homo sapiens of 64%. In experiment [3], this compound had an inhibition of 25%.

Turning to `COc1cc([C@@H]2c3cc4c(cc3[C@@H](Nc3ccc(F)cc3)[C@H]3COC(=O)[C@H]23)OCO4)cc(OC)c1O`, in experiment [1], the IC50 turned out to be 240 nM. This compound displayed a Complex formation in the experiment filed under Homo sapiens of 213%. The compound further yielded an ID50 in experiment [2] of 10 µM. In experiment [3], this compound registered an inhibition above 75%.

Regarding `COc1cc([C@@H]2c3cc4c(cc3[C@@H](Nc3ccccc3Cl)[C@H]3COC(=O)[C@H]23)OCO4)cc(OC)c1O`, the IC50 in experiment [1] was found to be 2340 nM. This compound gave a Complex formation in the experiment filed under Homo sapiens of 32%. In experiment [3], the inhibition was 25%.

In the case of `COc1cc([C@@H]2c3cc4c(cc3[C@@H](O[C@@H]3O[C@@H]5CO[C@@H](C)O[C@H]5[C@H](O)[C@H]3O)[C@H]3COC(=O)[C@H]23)OCO4)cc(OC)c1O` [ETOPOSIDE], the IC50 in experiment [1] is 200 nM. The compound also yielded a Complex formation in the experiment listed under Homo sapiens of 100%. For the same compound, in experiment [2], the ID50 turned out to be 50 µM. Moreover, the inhibition in experiment [3] worked out at 75%.

On to `COc1cc([C@@H]2c3cc4c(cc3[C@@H](Nc3cccc(Cl)c3)[C@H]3COC(=O)[C@H]23)OCO4)cc(OC)c1O`, for which the IC50 in experiment [1] was 2290 nM. In addition, in the experiment filed under Homo sapiens, the Complex formation is reported as 51%. In addition, the inhibition in experiment [3] came to 50%.

As for `COc1cc([C@@H]2c3cc4c(cc3[C@@H](Nc3cccc(O)c3)[C@H]3COC(=O)[C@H]23)OCO4)cc(OC)c1O`, in experiment [1], the IC50 came to 450 nM. Besides, the Complex formation in the experiment listed under Homo sapiens is 290%. For the same compound, in experiment [2], the ID50 was found to be 5 µM. Also, the inhibition in experiment [3] was above 75%.

Take `COc1cc([C@@H]2c3cc4c(cc3[C@@H](Nc3cc(F)cc(F)c3)[C@H]3COC(=O)[C@H]23)OCO4)cc(OC)c1O`: the IC50 in experiment [1] amounted to 1080 nM. Further, the Complex formation in the experiment listed under Homo sapiens worked out at 115%. For the same compound, the ID50 in experiment [2] is 50 µM. Further, the inhibition in experiment [3] is 50%.

Take `COc1cc([C@@H]2c3cc4c(cc3[C@@H](Nc3ccc(O)cc3)[C@H]3COC(=O)[C@H]23)OCO4)cc(OC)c1O`: the IC50 in experiment [1] stood at 2260 nM. This compound showed a Complex formation in the experiment filed under Homo sapiens of 211%. The ID50 in experiment [2] was 25 µM. In experiment [3], this compound registered an inhibition of 75%.

For the compound `COc1cc([C@@H]2c3cc4c(cc3[C@@H](Nc3ccccc3F)[C@H]3COC(=O)[C@H]23)OCO4)cc(OC)c1O`, the IC50 in experiment [1] turned out to be 250 nM. The same compound had a Complex formation in the experiment filed under Homo sapiens of 121%. Also, the inhibition in experiment [3] stood at 50%.

For `COc1cc([C@@H]2c3cc4c(cc3[C@@H](Nc3cccc(Br)c3)[C@H]3COC(=O)[C@H]23)OCO4)cc(OC)c1O`, the IC50 in experiment [1] came out at 2360 nM. In addition, in the experiment filed under Homo sapiens, the Complex formation is 62%. In addition, in experiment [3], the inhibition came to 25%.

On to `COc1cc([C@@H]2c3cc4c(cc3[C@@H](Nc3ccccc3O)[C@H]3COC(=O)[C@H]23)OCO4)cc(OC)c1OC`, for which, in experiment [1], the IC50 was 4110 nM. Besides, in the experiment filed under Homo sapiens, the Complex formation is on record as 6%. In addition, the inhibition in experiment [3] stood at 25%.

Take `COc1cc([C@@H]2c3cc4c(cc3[C@@H](Nc3cccc(O)c3)[C@H]3COC(=O)[C@H]23)OCO4)cc(OC)c1OC`: the IC50 in experiment [1] was found to be 310 nM. In the experiment listed under Homo sapiens, this compound yielded a Complex formation of 37%. In experiment [3], this compound yielded an inhibition of 25%.

Regarding `COc1cc([C@@H]2c3cc4c(cc3[C@@H](Nc3ccc(O)cc3)[C@H]3COC(=O)[C@H]23)OCO4)cc(OC)c1OC`, the IC50 in experiment [1] came out at 590 nM. Moreover, the Complex formation in the experiment listed under Homo sapiens is recorded as 21%. In experiment [3], this compound showed an inhibition of 25%.

Regarding `COc1cc([C@@H]2c3cc4c(cc3[C@@H](Nc3ccc(Cl)cc3)[C@H]3COC(=O)[C@H]23)OCO4)cc(OC)c1O`, the IC50 in experiment [1] is 220 nM. In addition, the Complex formation in the experiment filed under Homo sapiens is 99%. In experiment [2], this compound came in with an ID50 of 50 µM. Besides, the inhibition in experiment [3] stood at 75%.
